ChEMBL document CHEMBL1156226, “Synthesis and structure-activity relationship studies of peptidomimetic PKB/Akt inhibitors: the significance of backbone interactions” (Bioorg Med Chem, 2010)
Peptide text beside a SMILES is read from it.

How the values were obtained:
[1] = molecular target: T1, RAC-alpha serine/threonine-protein kinase (Homo sapiens, UniProt P31749); assay: Inhibition of PKB at 5 uM by radioactive kinase assay relative to control
Summary of the method: (§1)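 PKB/Akt enzyme HisAPHPKBEEEFlag, partly purified in one step on Ni-NTA agarose. The radioactive kinase reaction contains 50 mM Hepes pH 7.4, 0.1 mM EGTA, 0.1% 2-mercaptoethanol, 10 mM magnesium acetate, 3 uM RPRTSSF peptide substrate, 10 uM [γ32P]ATP and 0.005 units enzyme. Inhibition is given as percent reduction of activity against a no-inhibitor control. IC50 values, with 95% confidence ranges, come from curve fitting.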

[2] = molecular target: T1, RAC-alpha serine/threonine-protein kinase; assay: Inhibition of PKB at 20 uM by radioactive kinase assay relative to control; summary of the method: as §1
[3] = Stability in presence of trypsin and chymotrypsin assessed as peptide degradation at 1 mM within 90 mins by HPLC; format: ADME; conditions: isolated protein, 1.5 h, 1000 µM
Summary of the method: (§2)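 Peptide at 1 mM in 200 mM NH4HCO3, pH 8, is mixed with porcine pancreatic trypsin plus chymotrypsin (2.5 mg/ml solution) and incubated at 37 °C. Samples are taken every 30 min and quenched with 2% TFA/30% acetonitrile in water. Degradation is followed by HPLC and MALDI-TOF MS.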

[4] = molecular target: T1, RAC-alpha serine/threonine-protein kinase; assay: Inhibition of PKB by radioactive kinase assay; summary of the method: as §1
[5] = Stability in presence of trypsin and chymotrypsin assessed as peptide degradation at 1 mM within 30 mins by HPLC; format: ADME; conditions: isolated protein, 0.5 h, 1000 µM; summary of the method: as §2
[6] = molecular target: T1, RAC-alpha serine/threonine-protein kinase; assay: Inhibition of PKB at 100 uM by radioactive kinase assay relative to control; summary of the method: as §1
[7] = molecular target: T1, RAC-alpha serine/threonine-protein kinase; assay: Inhibition of PKB at 50 uM by radioactive kinase assay relative to control; summary of the method: as §1
[8] = Stability in presence of trypsin and chymotrypsin assessed as peptide degradation at 1 mM after 30 mins by HPLC; format: ADME; conditions: read-out: Activity; summary of the method: as §2
[9] = Stability in presence of trypsin and chymotrypsin assessed as peptide degradation at 1 mM after 2 hrs by HPLC; format: ADME; conditions: isolated protein, 1000 µM; summary of the method: as §2

T1 sequence (P31749 whole entry): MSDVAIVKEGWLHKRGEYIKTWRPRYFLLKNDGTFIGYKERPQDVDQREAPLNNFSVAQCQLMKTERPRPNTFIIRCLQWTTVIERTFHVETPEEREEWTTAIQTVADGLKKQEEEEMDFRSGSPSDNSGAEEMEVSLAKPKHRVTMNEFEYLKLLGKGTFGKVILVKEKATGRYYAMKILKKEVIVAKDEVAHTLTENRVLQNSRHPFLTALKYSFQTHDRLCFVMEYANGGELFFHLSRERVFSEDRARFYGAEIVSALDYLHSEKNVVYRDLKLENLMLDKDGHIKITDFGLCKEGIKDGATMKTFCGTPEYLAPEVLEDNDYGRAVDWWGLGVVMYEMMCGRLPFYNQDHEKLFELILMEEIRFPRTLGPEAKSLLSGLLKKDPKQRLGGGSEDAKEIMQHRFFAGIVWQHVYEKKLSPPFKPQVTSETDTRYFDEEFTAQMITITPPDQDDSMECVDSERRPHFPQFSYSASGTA

CCC[C@H](NC(=O)[C@H](CCCNC(=N)N)NC(=O)[C@@H]1CCCN1C(=O)[C@H](CCCNC(=N)N)NC(=O)[C@@H](N)CCCNC(=N)N)C(=O)N[C@@H](Cc1ccc(O)cc1)C(=O)N[C@@H](CN)C(=O)N[C@@H](CCC(C)C)C(N)=O
inhibition [1]: 88% | inhibition [2]: 96%

CCC[C@H](NC(=O)[C@H](CCCNC(=N)N)NC(=O)[C@H](C)N(C)C(=O)[C@@H](N)CCCNC(=N)N)C(=O)N[C@@H](Cc1ccc(O)cc1)C(=O)N[C@@H](CN)C(=O)N[C@@H](CCC(C)C)C(N)=O (HELM PEPTIDE1{R.[meA].R.[Nva].Y.[NC[C@H](N[*:1])C(=O)[*:2]].[CC(C)CC[C@H](N[*:1])C(=O)[*:2]].[am]}$$$$V2.0)
inhibition [1]: 77% | Stability [3]: Unstable | IC50 [4]: 2030 nM | Stability [5]: Unstable | inhibition [6]: 95%

CCC[C@H](NC(=O)[C@H](CCCNC(=N)N)NC(=O)[C@@H]1CCCN1C(=O)[C@H](CCCNC(=N)N)NC(=O)[C@H](N)CCCNC(=N)N)C(=O)N[C@@H](Cc1ccc(O)cc1)C(=O)N[C@@H](CN)C(=O)N[C@@H](CCC(C)C)C(N)=O
inhibition [2]: 40%

CCC[C@H](NC(=O)[C@H](CCCNC(=N)N)NC(=O)[C@@H]1CCCN1C(=O)[C@@H](N)CCCNC(=N)N)C(=O)N[C@@H](Cc1ccc(O)cc1)C(=O)N[C@H](CS)C(=O)N[C@@H](CCC(C)C)C(N)=O
inhibition [1]: 95% | inhibition [7]: 95%

CCC[C@H](NC(=O)[C@H](CCCN=C(N)N)NC(=O)[C@@H]1CCCN1C(=O)[C@@H](N)CCCN=C(N)N)C(=O)N[C@@H](Cc1ccc(O)cc1)C(=O)N[C@H](CS)C(=O)N[C@@H](CCC(C)C)C(N)=O
IC50 [4]: 400 nM

CCC[C@H](NC(=O)[C@H](CCCNC(=N)N)NC(=O)[C@@H]1CCCN1C(=O)[C@H](CCCNC(=N)N)NC(=O)[C@H](CCCNC(=N)N)NC(C)=O)C(=O)N[C@@H](Cc1ccc(O)cc1)C(=O)N[C@@H](CN)C(=O)N[C@@H](CCC(C)C)C(N)=O (HELM PEPTIDE1{[ac].R.R.P.R.[Nva].Y.[NC[C@H](N[*:1])C(=O)[*:2]].[CC(C)CC[C@H](N[*:1])C(=O)[*:2]].[am]}$$$$V2.0)
inhibition [1]: 83% | inhibition [2]: 94%

CCC[C@H](NC(=O)[C@H](CCCNC(=N)N)NC(=O)[C@@H]1CCCN1C(=O)[C@H](CCCNC(=N)N)NC(=O)[C@@H](N)CCCCN)C(=O)N[C@@H](Cc1ccc(O)cc1)C(=O)N[C@@H](CN)C(=O)N[C@@H](CCC(C)C)C(N)=O
inhibition [1]: 73% | inhibition [2]: 92%

CCC[C@H](NC(=O)[C@H](CCCN=C(N)N)NC(=O)[C@@H]1CCCN1C(=O)[C@H](CCCN=C(N)N)NC(=O)[C@@H](N)CCCN=C(N)N)C(=O)N[C@@H](Cc1ccc(O)cc1)C(=O)N[C@@H](CN)C(=O)N[C@@H](CCC(C)C)C(N)=O
IC50 [4]: 840 nM

CCC[C@H](NC(=O)[C@H](CCCNC(=N)N)NC(=O)[C@@H]1CCCN1C(=O)[C@@H](N)CCCNC(=N)N)C(=O)N[C@@H](Cc1ccc(O)cc1)C(=O)N[C@@H](CN)C(=O)N[C@@H](CCC(C)C)C(N)=O (HELM PEPTIDE1{R.P.R.[Nva].Y.[NC[C@H](N[*:1])C(=O)[*:2]].[CC(C)CC[C@H](N[*:1])C(=O)[*:2]].[am]}$$$$V2.0)
inhibition [1]: 87% | metabolised at 0.5 h, 1000 µM [8]: 40% | inhibition [2]: 96% | IC50 [4]: 940 nM | inhibition [7]: 99% | inhibition [6]: 99% | Stability [9]: Unstable

CCC[C@H](NC(=O)[C@H](CCCNC(=N)N)NC(=O)[C@@H]1CCCN1C(=O)[C@H](CCCNC(=N)N)NC(=O)[C@H](N)CCCNC(=N)N)C(=O)N[C@@H](Cc1ccc(O)cc1)C(=O)N[C@@H](CN)C(=O)N[C@@H](CCC(C)C)C(=O)O
inhibition [2]: 69%

CCC[C@H](NC(=O)[C@H](CCCNC(=N)N)NC(=O)[C@@H]1CCCN1C(=O)[C@H](CCCNC(=N)N)NC(=O)[C@H](N)CCCCN)C(=O)N[C@@H](Cc1ccc(O)cc1)C(=O)N[C@@H](CN)C(=O)N[C@@H](CCC(C)C)C(N)=O
inhibition [2]: 3%

CCC[C@H](NC(=O)[C@H](CCCN=C(N)N)NC(=O)[C@@H]1CCCN1C(=O)[C@H](CCCN=C(N)N)NC(=O)[C@H](CCCN=C(N)N)NC(C)=O)C(=O)N[C@@H](Cc1ccc(O)cc1)C(=O)N[C@@H](CN)C(=O)N[C@@H](CCC(C)C)C(N)=O (HELM PEPTIDE1{[ac].R.R.P.R.[Nva].Y.[NC[C@H](N[*:1])C(=O)[*:2]].[CC(C)CC[C@H](N[*:1])C(=O)[*:2]].[am]}$$$$V2.0)
IC50 [4]: 1170 nM

CCC[C@H](NC(=O)[C@H](CCCNC(=N)N)NC(=O)[C@@H]1CCCN1C(=O)[C@H](CCCNC(=N)N)NC(=O)[C@H](CCCCN)NC(C)=O)C(=O)N[C@@H](Cc1ccc(O)cc1)C(=O)N[C@@H](CN)C(=O)N[C@@H](CCC(C)C)C(=O)O (HELM PEPTIDE1{[ac].K.R.P.R.[Nva].Y.[NC[C@H](N[*:1])C(=O)[*:2]].[CC(C)CC[C@H](N[*:1])C(=O)O]}$$$$V2.0)
inhibition [2]: 46%

CCC[C@H](NC(=O)[C@H](CCCNC(=N)N)NC(=O)[C@@H]1CCCN1C(=O)[C@H](CCCNC(=N)N)NC(=O)[C@H](CCCCN)NC(C)=O)C(=O)N[C@@H](Cc1ccc(O)cc1)C(=O)N[C@@H](CN)C(=O)N[C@@H](CCC(C)C)C(N)=O (HELM PEPTIDE1{[ac].K.R.P.R.[Nva].Y.[NC[C@H](N[*:1])C(=O)[*:2]].[CC(C)CC[C@H](N[*:1])C(=O)[*:2]].[am]}$$$$V2.0)
inhibition [1]: 61% | inhibition [2]: 85%

CCC[C@H](NC(=O)[C@H](CCCNC(=N)N)NC(=O)[C@@H]1CCCN1C(=O)[C@H](CCCNC(=N)N)NC)C(=O)N[C@@H](Cc1ccc(O)cc1)C(=O)N[C@@H](CN)C(=O)N[C@@H](CCC(C)C)C(N)=O (HELM PEPTIDE1{[meR].P.R.[Nva].Y.[NC[C@H](N[*:1])C(=O)[*:2]].[CC(C)CC[C@H](N[*:1])C(=O)[*:2]].[am]}$$$$V2.0)
inhibition [1]: 85% | IC50 [4]: 920 nM | inhibition [6]: 97%

CCC[C@H](NC(=O)[C@H](CCCNC(=N)N)NC(=O)[C@@H]1CCCN1C(=O)[C@H](CCCNC(=N)N)NC(=O)[C@H](N)CCCCN)C(=O)N[C@@H](Cc1ccc(O)cc1)C(=O)N[C@@H](CN)C(=O)N[C@@H](CCC(C)C)C(=O)O
inhibition [2]: 48%
